Bioassay records (PubChem BioAssay)
Compounds with a hit are over-represented: about 1.5% of the library has one in this group of screens.
Cneo AK release – causes C. neoformans cell lysis; actives 0.2% (n = 360,000); lysis activity, % at 15 µM; adenylate kinase release luminescence, 4 h; normalised: neutral wells 0, clomiphene wells 100;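 active = mean lysis activity across replicates of at least 80%, whatever share of replicates individually reach that level; inactive = mean lysis activity below 80%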
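Assay system: C. neoformans cells. Amount: yeast cell density of 5 × 10^6 cells/mL. Technique: AK luminescence. Buffer or medium: YPD. Times: static 4 h at 37 °C with compound, 1 h detection. Dosing: single-point compound dose. Read-out: lysis from increased AK signal.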
SUMO Mot1 rescue – inhibitors of SUMOylation pathway: yeast Mot1-301 growth rescue. S. cerevisiae Mot1-301 growth rescue, ATP luminescence, 38.5C; percent above DMSO median, 100 means doubled. growth rescue, % at 18.8 µM. actives 1% (n = 320,000);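 active = every valid replicate shows activation above 250% relative to neutral control wells; inactive = the rest, any valid replicate at or below 250%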;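 note: OY570 slx delta 5 strain wells were the positive control but not used for scaling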
Statin myotox sup – suppression of simvastatin myotoxicity; C2C12 myotubes + simvastatin, ATP luminescence, 48 h; scaled: DMSO 0, geranylgeraniol control 100; rescue of ATP level, % at 7.49 µM; actives 0.78% (n = 330,000); AID 602340;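 active = mean ATP rescue above about 67%, or every replicate alone reaching that limit, limit read from the data, passing the limit was not always enough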;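 note: myotubes were challenged with 10 µM simvastatin during compound exposure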
Mot1 SUMO dose – inhibits SUMO pathway, affecting Mot1-301 yeast growth. shares compounds with SUMO Mot1 rescue. S. cerevisiae Mot1-301 galactose growth, ATP luminescence, 24 h; -100 = growth of slx-deleted rescue strain. growth activity, percent, % at 42 µM. 2,300 tested, under 10 active. AID 493004;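 active = Signal drops as the depositor expects, and the fitted half-maximal dose is no more than ten times the top valid tested dose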;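 note: more negative values mean stronger growth rescue toward the control strain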
The depositor's hits bear a star; i = inactive; / = not tested or not shown; + = active, no number.

SMILES	Cneo AK release	SUMO Mot1 rescue	Statin myotox sup	Mot1 SUMO dose
COc1ccc(OC)c(NC(=O)COC(=O)C2CCN(C(=O)c3ccc(Cl)cc3)CC2)c1	/	-4	/	/
CCOC(=O)N1CCN(C(=O)c2ccc(OC)c(OC)c2)CC1	-1	+	/	1
O=C(C[C@@H]1C[C@H]2c3cc(NC(=O)C4CCOCC4)ccc3O[C@H]2[C@H](CO)O1)NCc1ccc(Oc2ccccc2)cc1	-6	/	-3	/
Cc1cccc(OCc2nnc(SCC(=O)N3c4ccccc4CC3C)n2C)c1C (configuration not stated)	15	400*	23	0
Fc1ccc(CN2CCN3CCCC3C2C2CCCCC2)cc1F (configuration not stated)	-8	-6	-9	/
CN1[C@H](CO)[C@@H]2c3ccccc3N(C(=O)c3ccc(F)cc3)C[C@@H]21	-2	/	12	/
Brc1ccc(CSc2ncnc3nc[nH]c23)cc1	-9	-13	0	/
CC(C)NC(=O)Nc1ccc2c(c1)C(=O)N([C@@H](C)CO)C[C@@H](C)[C@@H](CN(C)Cc1ccc3c(c1)OCO3)OCCCC[C@@H](C)O2	1	/	/	/
C[C@@H](NC(=O)C[C@H]1CC[C@@H]2[C@H](COC[C@H](O)CN2Cc2cc(F)ccc2F)O1)c1ccccc1	3	/	18	/
O=C(NNc1ccccc1)C(=O)NNS(=O)(=O)c1ccc(CCCl)cc1	/	-26	33	/
COc1ccccc1N(CC(=O)NCC1CCCO1)C(=O)CCC(=O)Nc1cc(C)on1 (configuration not stated)	-1	752*	4	0
O=C(Cn1ncc2c3ccccc3n(Cc3ccccc3F)c2c1=O)NCC1CCCO1 (configuration not stated)	1	11	-4	/
CCOc1ccc(NCC(=O)Nc2ccc(C)cc2C)cc1	-5	-11	-52	/
CC(=O)Nc1cccc(NC(=S)Nc2ccc(F)cc2F)c1	/	605*	6	0
C[C@H](CO)N1C[C@H](C)[C@@H](CN(C)C(=O)Oc2ccccc2)OCc2ccccc2-c2ccccc2C1=O	-1	/	-15	/
Cc1noc(C)c1NC(=O)Nc1ccc2c(c1)C(=O)N([C@H](C)CO)C[C@H](C)[C@@H](CN(C)C(=O)Nc1ccc(F)cc1)OCCCC[C@@H](C)O2	-2	/	-7	/
CCN1[C@@H]2c3ccc(C4=CCCC4)c(=O)n3C[C@@H]2[C@@H](CO)[C@@H]1C(=O)NCCc1ccccc1	-2	/	2	/
CC(C)C(=O)N1CCN(c2ccc(NC(=O)c3ccc([N+](=O)[O-])o3)cc2)CC1	/	-17	/	/
C[C@H](NC(=O)C[C@@H]1C[C@@H]2c3cc(NC(=O)NC4CCCCC4)ccc3O[C@@H]2[C@H](CO)O1)c1ccccc1	-3	/	-4	/
COc1ccc(-c2ccc3c(c2)[C@@H]2[C@@H](CCN2S(=O)(=O)c2ccccc2C)[C@H](CO)N3)cc1	-6	/	-21	/
Cc1cnc(NC(=O)CSc2nc3ccccc3s2)s1	1	395*	39	-1
COC(=O)c1ccc(Cn2cc(Cl)cn2)cc1	-1	652*	-9	1
CC1(C)CC(=O)C(C=NCCN2CCN(CC(=O)Nc3ccc(F)cc3)CC2)=C(O)C1	/	12	/	/
CCCn1c(=O)c2ccccc2n2c(SCC(=O)N3CCc4ccccc4C3)nnc12	0	433*	/	0
COc1cccc(OC)c1OCC(O)CN1CCN(c2ccccc2)CC1 (configuration not stated)	-1	+	-7	0
SMILES	Cneo AK release	SUMO Mot1 rescue	Statin myotox sup	Mot1 SUMO dose
COc1ccc(S(=O)(=O)Nc2ccc3c(c2)C(=O)N([C@@H](C)CO)C[C@@H](C)[C@H](CN(C)S(=O)(=O)c2ccc(C)cc2)OCCCC[C@@H](C)O3)cc1	-3	/	/	/
O=C(NCCN1CCOCC1)Nc1ccc(Cl)cc1Cl	0	901*	-3	1
O=C(NCc1csc(-c2cccs2)n1)Nc1ccc(F)cc1F	/	438*	/	0
CCCNC(=O)N(C)C[C@H]1Oc2cc(-c3cccnc3)ccc2S(=O)(=O)N([C@@H](C)CO)C[C@H]1C	-10	/	7	/
CN(C)C(=O)c1cccc(-c2ccc([C@H]3[C@@H](C#N)N(C(=O)C4CC4)[C@@H]3CO)cc2)c1	52	/	1	/
Cc1sc(NC(=O)c2ccc(F)cc2)c(CN2CCCCCC2)c1C	-6	497*	0	1
CC(=O)c1c(N)[nH]c(-c2ccccc2)nc1=S	-2	886*	23	0
COCCNCCCOc1ccc(Br)cc1Cl	1	-2	/	/
COc1ccccc1-c1ccc([C@@H]2[C@H](C#N)N(C(=O)C3CC3)[C@H]2CO)cc1	-12	/	-25	/
O=C(N[C@@H]1CC[C@@H](CC(=O)N2CCCCC2)O[C@@H]1CO)c1ccccn1	-1	/	-4	/
C[C@@H]1CN([C@@H](C)CO)C(=O)c2cc(NS(=O)(=O)c3ccc(Cl)cc3)ccc2O[C@H]1CN(C)Cc1ccc(C(=O)Nc2ccccc2N)cc1	2	/	36	/
CCC(=O)c1c[nH]c(C(=O)NCCCn2ccnc2)c1	-4	+	-10	0
CC(=O)N(C)C[C@@H]1Oc2ncc(-c3cncnc3)cc2C(=O)N([C@@H](C)CO)C[C@H]1C	-2	/	-2	/
C/C=C\C(=O)Nc1cccc(C2=NOC3(C2)C[C@@H](C(N)=O)N(C(=O)c2ccccc2)C3)c1 (some centres not stated)	6	1	11	/
Cc1ccc(S(=O)(=O)Nc2ccc3c(c2)CC(=O)N([C@H](C)CO)C[C@@H](C)[C@@H](CN(C)Cc2ccc(C(=O)Nc4ccccc4N)cc2)O3)cc1	-7	/	-7	/
COCC(=O)Nc1ccc2c(c1)C(=O)N(C)[C@@H]1CC[C@H](CC(=O)NCc3ccccc3Cl)O[C@@H]1CO2	1	/	0	/
CN1C(=O)C(O)(CC(=O)/C=C/c2ccco2)c2cc(Br)ccc21 (configuration not stated)	0	5	-2	/
COc1ccc(S(=O)(=O)NCc2cccs2)cc1	-1	14	-10	/
COc1ccc(-c2cc(C3CC3)nc(N)c2C#N)cc1	2	-8	4	/
O=C(CSc1cccc2cccnc12)OCC(=O)c1ccc(Br)cc1	2	-2	25	/
O=C(CSc1nnc(-c2ccc(Br)cc2)o1)Nc1cccc2ccccc12	-2	663*	-33	0
Cc1c(NC(=O)c2cc(-c3ccccc3O)on2)c(=O)n(-c2ccccc2)n1C	/	441*	-3	0
Cc1ccc(-c2ccc(S(=O)(=O)N3CCCC3)cc2)cc1	/	8	/	/
CN(C)c1ccc(NS(=O)(=O)c2cccc(Cl)c2)cc1	3	733*	/	0
C[C@H](CO)N1C[C@H](C)[C@@H](CN(C)C(=O)Nc2ccc(F)cc2)Oc2c(NC(=O)c3cnccn3)cccc2C1=O	-2	/	-50	/
CNC(=O)COC(=O)c1cc(NC(=O)c2ccco2)c(OC)c(OC)c1	-7	-8	2	/
CN1[C@@H]2c3ccc(-c4ccc(F)cc4)c(=O)n3C[C@@H]2[C@@H](CO)[C@@H]1C(=O)Nc1ccccc1	-1	/	-4	/
